Activity calls are given as the source filed them. No cut-off for these calls is given here.
Tests used:
MDCK = assay: Cytotoxicity against MDCK cells at 50 uM after 40 hrs by CellTiter-Glo assay; format: cell-based, Canis lupus familiaris; settings: dog
Procedure, shortened: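 Single-concentration toxicity screen at 50 μM final on MDCK cells for 40 h, read by CellTiter-Glo. 0.5% DMSO final as negative control. Triplicate experiments, standard deviations shown.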

Influenza A virus [1] = assay: Antiviral activity against Influenza A virus A/WSN/33/H1N1 infected in MDCK cells assessed as reduction in virus-induced cytopathic effect at 50 uM after 40 hrs by CellTiter-Glo assay; format: functional, organism-based
Procedure, shortened: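 Single-concentration screen at 50 μM final. MDCK cells infected with A/WSN/33 (H1N1) at MOI 0.1 in DMEM/1% FBS with TPCK-trypsin for 40 h, viability by CellTiter-Glo. 0.5% DMSO final as negative control, oseltamivir as positive control. Triplicate experiments, standard deviations shown.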

[2] = Cytotoxicity against MDCK cells after 40 hrs by CellTiter-Glo assay; format: cell-based, Canis lupus familiaris; settings: dog
Procedure, shortened: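 MDCK cells grown overnight in medium with 1% FBS, then exposed to increasing compound concentrations for 40 h. Viability measured by CellTiter-Glo luminescence, and CC50 derived from it.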

Influenza A virus [3] = assay: Antiviral activity against Influenza A virus A/WSN/33/H1N1 infected in MDCK cells assessed as reduction in virus-induced cytopathic effect after 40 hrs by CellTiter-Glo assay; format: functional, organism-based; settings: A/WSN/33/H1N1, MDCK
Procedure, shortened: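 MDCK cells seeded overnight, infected with influenza A/WSN/33 (H1N1) at MOI 0.1. Kept in DMEM with 1% FBS, test compound, TPCK-treated trypsin and 1% final DMSO for 40 h. Cell viability read by CellTiter-Glo luminescence. IC50 taken from dose-response.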

SMILES | Activity (MDCK) | further results
CC1(C)CC[C@]2(C(=O)NCCNC(=O)c3cc(OCc4ccccc4)cc(OCc4ccccc4)c3)CC[C@]3(C)C(=CC[C@@H]4[C@@]5(C)CC[C@H](O)C(C)(C)[C@@H]5CC[C@]43C)[C@@H]2C1 | Non-Toxic | –
CC1(C)CC[C@]2(C(=O)NCCNC(=O)c3ccc(OCc4ccccc4)cc3)CC[C@]3(C)C(=CC[C@@H]4[C@@]5(C)CC[C@H](O)C(C)(C)[C@@H]5CC[C@]43C)[C@@H]2C1 | Non-Toxic | –
CC1(C)CC[C@]2(C(=O)NCCNC(=O)c3cc(O)c(O)c(O)c3)[C@H](O)C[C@]3(C)C(=CC[C@@H]4[C@@]5(C)CC[C@H](O)C(C)(C)[C@@H]5CC[C@]43C)[C@@H]2C1 | Toxic | –
C[C@H]1[C@H](C)CC[C@]2(C(=O)NCCNC(=O)c3ccc(O)cc3)CC[C@]3(C)C(=CC[C@@H]4[C@@]5(C)CC[C@H](O)C(C)(C)[C@@H]5CC[C@]43C)[C@H]12 | Toxic | –
C=C(C)[C@@H]1CC[C@]2(C(=O)NCCNC(=O)c3cc(OCc4ccccc4)c(OCc4ccccc4)c(OCc4ccccc4)c3)CC[C@]3(C)[C@H](CC[C@@H]4[C@@]5(C)CC[C@H](O)C(C)(C)[C@@H]5CC[C@]43C)[C@@H]12 | Non-Toxic | –
CC1(C)CC[C@]2(C(=O)NCCNC(=O)c3cc(O)c(O)c(O)c3)CC[C@]3(C)C(=CC[C@@H]4[C@@]5(C)CC[C@H](O)C(C)(C)[C@@H]5CC[C@]43C)[C@@H]2C1 | Toxic | –
CC1(C)CC[C@]2(C(=O)NCCNC(=O)c3cc(OCc4ccccc4)c(OCc4ccccc4)c(OCc4ccccc4)c3)[C@H](O)C[C@]3(C)C(=CC[C@@H]4[C@@]5(C)CC[C@H](O)C(C)(C)[C@@H]5CC[C@]43C)[C@@H]2C1 | Non-Toxic | Activity (Influenza A virus [1]): Active
CC1(C)CC[C@]2(C(=O)NCCNC(=O)c3ccc(O)cc3O)[C@H](O)C[C@]3(C)C(=CC[C@@H]4[C@@]5(C)CC[C@H](O)C(C)(C)[C@@H]5CC[C@]43C)[C@@H]2C1 | Toxic | –
C[C@H]1[C@H](C)CC[C@]2(C(=O)NCCNC(=O)/C=C/c3ccc(O)cc3)CC[C@]3(C)C(=CC[C@@H]4[C@@]5(C)CC[C@H](O)C(C)(C)[C@@H]5CC[C@]43C)[C@H]12 | Non-Toxic | –
C[C@H]1[C@H](C)CC[C@]2(C(=O)NCCNC(=O)/C=C/c3ccccc3)CC[C@]3(C)C(=CC[C@@H]4[C@@]5(C)CC[C@H](O)C(C)(C)[C@@H]5CC[C@]43C)[C@H]12 | Non-Toxic | CC50 at 40 h [2]: > 100 µM; Activity (Influenza A virus [1]): Active; IC50 (Influenza A virus [3]): 18.3 µM
C[C@H]1[C@H](C)CC[C@]2(C(=O)NCCNC(=O)c3ccc(OCc4ccccc4)cc3)CC[C@]3(C)C(=CC[C@@H]4[C@@]5(C)CC[C@H](O)C(C)(C)[C@@H]5CC[C@]43C)[C@H]12 | Non-Toxic | –
CC1(C)CC[C@]2(C(=O)NCCNC(=O)/C=C/c3ccc(O)cc3)CC[C@]3(C)C(=CC[C@@H]4[C@@]5(C)CC[C@H](O)C(C)(C)[C@@H]5CC[C@]43C)[C@@H]2C1 | Non-Toxic | –
CC1(C)CC[C@]2(C(=O)NCCNC(=O)c3ccc(OCc4ccccc4)cc3)[C@H](O)C[C@]3(C)C(=CC[C@@H]4[C@@]5(C)CC[C@H](O)C(C)(C)[C@@H]5CC[C@]43C)[C@@H]2C1 | Non-Toxic | –
CC1(C)CC[C@]2(C(=O)NCCNC(=O)/C=C/c3ccccc3)[C@H](O)C[C@]3(C)C(=CC[C@@H]4[C@@]5(C)CC[C@H](O)C(C)(C)[C@@H]5CC[C@]43C)[C@@H]2C1 | Toxic | –
CC1(C)CC[C@]2(C(=O)NCCNC(=O)c3cc(O)cc(O)c3)CC[C@]3(C)C(=CC[C@@H]4[C@@]5(C)CC[C@H](O)C(C)(C)[C@@H]5CC[C@]43C)[C@@H]2C1 | Toxic | –
C[C@H]1[C@H](C)CC[C@]2(C(=O)NCCNC(=O)c3cc(OCc4ccccc4)c(OCc4ccccc4)c(OCc4ccccc4)c3)CC[C@]3(C)C(=CC[C@@H]4[C@@]5(C)CC[C@H](O)C(C)(C)[C@@H]5CC[C@]43C)[C@H]12 | Non-Toxic | CC50 at 40 h [2]: > 100 µM; Activity (Influenza A virus [1]): Active; IC50 (Influenza A virus [3]): 32.9 µM
CC1(C)CC[C@]2(C(=O)NCCNC(=O)c3ccccc3O)[C@H](O)C[C@]3(C)C(=CC[C@@H]4[C@@]5(C)CC[C@H](O)C(C)(C)[C@@H]5CC[C@]43C)[C@@H]2C1 | Non-Toxic | CC50 at 40 h [2]: > 100 µM; Activity (Influenza A virus [1]): Active; IC50 (Influenza A virus [3]): 5.84 µM
C=C(C)[C@@H]1CC[C@]2(C(=O)NCCNC(=O)c3ccc(O)cc3)CC[C@]3(C)[C@H](CC[C@@H]4[C@@]5(C)CC[C@H](O)C(C)(C)[C@@H]5CC[C@]43C)[C@@H]12 | Toxic | –
CC1(C)CC[C@]2(C(=O)NCCNC(=O)/C=C/c3ccc(O)cc3)[C@H](O)C[C@]3(C)C(=CC[C@@H]4[C@@]5(C)CC[C@H](O)C(C)(C)[C@@H]5CC[C@]43C)[C@@H]2C1 | Non-Toxic | –

SMILES | Activity (MDCK) | further results
CCOC(=O)C1=C[C@@H](OC(CC)CC)[C@H](NC(C)=O)[C@@H](N)C1 [OSELTAMIVIR] | – | CC50 at 40 h [2]: > 200 µM; IC50 (Influenza A virus [3]): 16.5 µM
C[C@H]1[C@H](C)CC[C@]2(C(=O)NCCNC(=O)c3ccc(O)cc3O)CC[C@]3(C)C(=CC[C@@H]4[C@@]5(C)CC[C@H](O)C(C)(C)[C@@H]5CC[C@]43C)[C@H]12 | Toxic | –
CC1(C)CC[C@]2(C(=O)NCCNC(=O)c3ccc(O)cc3)[C@H](O)C[C@]3(C)C(=CC[C@@H]4[C@@]5(C)CC[C@H](O)C(C)(C)[C@@H]5CC[C@]43C)[C@@H]2C1 | Toxic | –
C=C(C)[C@@H]1CC[C@]2(C(=O)NCCNC(=O)c3ccc(O)cc3O)CC[C@]3(C)[C@H](CC[C@@H]4[C@@]5(C)CC[C@H](O)C(C)(C)[C@@H]5CC[C@]43C)[C@@H]12 | Toxic | –
C=C(C)[C@@H]1CC[C@]2(C(=O)NCCNC(=O)c3cc(O)c(O)c(O)c3)CC[C@]3(C)[C@H](CC[C@@H]4[C@@]5(C)CC[C@H](O)C(C)(C)[C@@H]5CC[C@]43C)[C@@H]12 | Toxic | Activity (Influenza A virus [1]): Active
CC1(C)CC[C@]2(C(=O)NCCNC(=O)c3cc(OCc4ccccc4)cc(OCc4ccccc4)c3)[C@H](O)C[C@]3(C)C(=CC[C@@H]4[C@@]5(C)CC[C@H](O)C(C)(C)[C@@H]5CC[C@]43C)[C@@H]2C1 | Non-Toxic | –
C[C@H]1[C@H](C)CC[C@]2(C(=O)NCCNC(=O)c3cc(OCc4ccccc4)cc(OCc4ccccc4)c3)CC[C@]3(C)C(=CC[C@@H]4[C@@]5(C)CC[C@H](O)C(C)(C)[C@@H]5CC[C@]43C)[C@H]12 | Non-Toxic | –
CC1(C)CC[C@]2(C(=O)NCCNC(=O)c3cc(O)cc(O)c3)[C@H](O)C[C@]3(C)C(=CC[C@@H]4[C@@]5(C)CC[C@H](O)C(C)(C)[C@@H]5CC[C@]43C)[C@@H]2C1 | Toxic | –
C[C@H]1[C@H](C)CC[C@]2(C(=O)NCCNC(=O)c3cc(O)cc(O)c3)CC[C@]3(C)C(=CC[C@@H]4[C@@]5(C)CC[C@H](O)C(C)(C)[C@@H]5CC[C@]43C)[C@H]12 | Toxic | –
CC1(C)CC[C@]2(C(=O)NCCNC(=O)c3ccc(O)cc3O)CC[C@]3(C)C(=CC[C@@H]4[C@@]5(C)CC[C@H](O)C(C)(C)[C@@H]5CC[C@]43C)[C@@H]2C1 | Toxic | –
C=C(C)[C@@H]1CC[C@]2(C(=O)NCCNC(=O)c3cc(OCc4ccccc4)cc(OCc4ccccc4)c3)CC[C@]3(C)[C@H](CC[C@@H]4[C@@]5(C)CC[C@H](O)C(C)(C)[C@@H]5CC[C@]43C)[C@@H]12 | Non-Toxic | –
C=C(C)[C@@H]1CC[C@]2(C(=O)NCCNC(=O)c3ccc(OCc4ccccc4)cc3)CC[C@]3(C)[C@H](CC[C@@H]4[C@@]5(C)CC[C@H](O)C(C)(C)[C@@H]5CC[C@]43C)[C@@H]12 | Non-Toxic | –
C[C@H]1[C@H](C)CC[C@]2(C(=O)NCCNC(=O)c3cc(O)c(O)c(O)c3)CC[C@]3(C)C(=CC[C@@H]4[C@@]5(C)CC[C@H](O)C(C)(C)[C@@H]5CC[C@]43C)[C@H]12 | Toxic | –
CC1(C)CC[C@]2(C(=O)NCCNC(=O)c3cc(OCc4ccccc4)c(OCc4ccccc4)c(OCc4ccccc4)c3)CC[C@]3(C)C(=CC[C@@H]4[C@@]5(C)CC[C@H](O)C(C)(C)[C@@H]5CC[C@]43C)[C@@H]2C1 | Non-Toxic | Activity (Influenza A virus [1]): Active
CC1(C)CC[C@]2(C(=O)NCCNC(=O)/C=C/c3ccccc3)CC[C@]3(C)C(=CC[C@@H]4[C@@]5(C)CC[C@H](O)C(C)(C)[C@@H]5CC[C@]43C)[C@@H]2C1 | Toxic | –
C=C(C)[C@@H]1CC[C@]2(C(=O)NCCNC(=O)c3cc(O)cc(O)c3)CC[C@]3(C)[C@H](CC[C@@H]4[C@@]5(C)CC[C@H](O)C(C)(C)[C@@H]5CC[C@]43C)[C@@H]12 | Toxic | –
CC1(C)CC[C@]2(C(=O)NCCNC(=O)c3ccc(O)cc3)CC[C@]3(C)C(=CC[C@@H]4[C@@]5(C)CC[C@H](O)C(C)(C)[C@@H]5CC[C@]43C)[C@@H]2C1 | Non-Toxic | –
C=C(C)[C@@H]1CC[C@]2(C(=O)NCCNC(=O)/C=C/c3ccccc3)CC[C@]3(C)[C@H](CC[C@@H]4[C@@]5(C)CC[C@H](O)C(C)(C)[C@@H]5CC[C@]43C)[C@@H]12 | Non-Toxic | –
